Source: ChEMBL document CHEMBL4041521, “3-Aroylindoles display antitumor activity in vitro and in vivo: Effects of N1-substituents on biological activity” (Eur J Med Chem, 2017)
Active and inactive are the calls of the source. The calls are words filed in the database; no cut-off is given here.

Key:
PC-3 = assay: Antiproliferative activity against human PC3 cells measured after 48 hrs by sulforhodamine-B assay; type: functional, cell-based; details: PC-3, 48 h
Histone deacetylase 1 = Histone deacetylase 1 (Homo sapiens, UniProt Q13547); assay: Inhibition of recombinant human HDAC1 using fluorogenic substrate by fluorescence assay
Homo sapiens [1] = species: Homo sapiens; assay: Inhibition of HDAC in human PC3 cells assessed as increase in histone-H3 acetylation by Western blot analysis; type: cell-based
In short: (§1)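 PC3 prostate cancer cells treated, then lysed in 20 mM Tris-HCl pH 7.5 with 150 mM NaCl, EDTA/EGTA, phosphatase and protease inhibitors, 0.1% Triton X-100. Lysates spun 13,000 rpm for 30 min, then immunoblotted for acetylated α-tubulin and acetylated histone H3.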

Histone deacetylase 2 = Histone deacetylase 2 (Homo sapiens, UniProt Q92769); assay: Inhibition of recombinant human HDAC2 using fluorogenic substrate by fluorescence assay
HCT-116 = assay: Antiproliferative activity against human HCT116 cells measured after 48 hrs by sulforhodamine-B assay; type: functional, cell-based; details: HCT-116, 48 h
[2] = biological target: T1, Protein deacetylase HDAC6 (Homo sapiens, UniProt Q9UBN7); assay: Inhibition of recombinant human HDAC6 using fluorogenic substrate by fluorescence assay
T1 sequence (Q9UBN7 whole entry): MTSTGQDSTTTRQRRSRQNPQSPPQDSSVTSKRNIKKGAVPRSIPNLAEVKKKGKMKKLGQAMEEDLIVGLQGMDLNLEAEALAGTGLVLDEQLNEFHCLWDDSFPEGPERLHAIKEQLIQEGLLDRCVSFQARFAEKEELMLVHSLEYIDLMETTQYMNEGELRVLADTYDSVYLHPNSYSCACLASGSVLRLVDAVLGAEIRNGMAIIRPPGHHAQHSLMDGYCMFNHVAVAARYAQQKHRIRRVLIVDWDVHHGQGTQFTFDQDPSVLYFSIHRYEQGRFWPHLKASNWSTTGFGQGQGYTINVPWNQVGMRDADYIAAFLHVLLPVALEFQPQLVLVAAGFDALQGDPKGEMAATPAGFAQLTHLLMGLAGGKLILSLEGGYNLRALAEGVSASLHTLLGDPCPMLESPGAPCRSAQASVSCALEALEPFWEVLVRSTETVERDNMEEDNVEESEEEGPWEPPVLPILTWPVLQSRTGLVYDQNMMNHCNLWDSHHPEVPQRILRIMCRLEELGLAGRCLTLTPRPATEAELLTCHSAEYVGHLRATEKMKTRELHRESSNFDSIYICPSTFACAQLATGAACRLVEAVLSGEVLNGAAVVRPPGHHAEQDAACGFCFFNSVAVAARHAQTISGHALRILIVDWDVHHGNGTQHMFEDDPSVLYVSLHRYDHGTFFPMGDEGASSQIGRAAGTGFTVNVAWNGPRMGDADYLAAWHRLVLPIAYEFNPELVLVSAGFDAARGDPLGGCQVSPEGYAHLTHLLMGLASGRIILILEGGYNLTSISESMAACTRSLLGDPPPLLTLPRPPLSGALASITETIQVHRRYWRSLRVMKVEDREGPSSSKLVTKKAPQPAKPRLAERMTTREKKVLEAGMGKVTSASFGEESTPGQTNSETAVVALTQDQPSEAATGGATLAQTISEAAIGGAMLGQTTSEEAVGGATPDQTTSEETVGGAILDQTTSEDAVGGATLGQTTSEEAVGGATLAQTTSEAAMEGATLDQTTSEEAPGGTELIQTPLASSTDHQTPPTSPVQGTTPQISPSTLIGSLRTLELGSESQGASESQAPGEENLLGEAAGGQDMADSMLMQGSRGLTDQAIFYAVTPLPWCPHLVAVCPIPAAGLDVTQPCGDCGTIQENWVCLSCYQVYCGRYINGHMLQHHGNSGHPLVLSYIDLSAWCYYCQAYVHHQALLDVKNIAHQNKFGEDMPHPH

A549 = assay: Antiproliferative activity against human A549 cells measured after 48 hrs by sulforhodamine-B assay; type: functional, cell-based; details: A549, 48 h
Homo sapiens [3] = species: Homo sapiens; assay: Inhibition of tubulin polymerization in human PC3 cells assessed as […] in MPM2 expression at 0.01 to 10 uM by Western blot analysis; type: cell-based
Sus scrofa [4] = species: Sus scrofa; assay: Inhibition of purified porcine tubulin polymerization at 10 uM measured every 1 min for 30 mins
[5] = Inhibition of HDAC activity in human HeLa cell nuclear extract using fluorometric substrate measured after 30 mins by fluorescence assay; type: cell-based
Homo sapiens [6] = species: Homo sapiens; assay: Inhibition of HDAC in human PC3 cells assessed as increase in alpha-tubulin acetylation by Western blot analysis; type: cell-based; in short: as §1
Mus musculus = assay: Toxicity in human RPMI8226 cells xenografted in athymic mouse assessed as mortality at 1 mg/kg, ip administered once in a week; type: organism-based; details: in vivo
In short: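 RPMI-8226 xenograft nude mice given bortezomib 1 mg/kg i.p. once a week as reference treatment; animal deaths recorded.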

Homo sapiens [7] = species: Homo sapiens; assay: Inhibition of HDAC in human PC3 cells assessed as increase in histone-H3 acetylation at 0.01 to 10 uM by Western blot analysis; type: cell-based; in short: as §1
Sus scrofa [8] = species: Sus scrofa; assay: Inhibition of purified porcine tubulin polymerization measured every 1 min for 30 mins
Homo sapiens [9] = species: Homo sapiens; assay: Selectivity ratio of IC50 for recombinant human HDAC8 to IC50 for recombinant human HDAC6
Sus scrofa [10] = species: Sus scrofa; assay: Inhibition of purified porcine tubulin polymerization at 1 to 10 uM measured every 1 min for 30 mins

Chain of Histone deacetylase 2 (Q92769 whole entry): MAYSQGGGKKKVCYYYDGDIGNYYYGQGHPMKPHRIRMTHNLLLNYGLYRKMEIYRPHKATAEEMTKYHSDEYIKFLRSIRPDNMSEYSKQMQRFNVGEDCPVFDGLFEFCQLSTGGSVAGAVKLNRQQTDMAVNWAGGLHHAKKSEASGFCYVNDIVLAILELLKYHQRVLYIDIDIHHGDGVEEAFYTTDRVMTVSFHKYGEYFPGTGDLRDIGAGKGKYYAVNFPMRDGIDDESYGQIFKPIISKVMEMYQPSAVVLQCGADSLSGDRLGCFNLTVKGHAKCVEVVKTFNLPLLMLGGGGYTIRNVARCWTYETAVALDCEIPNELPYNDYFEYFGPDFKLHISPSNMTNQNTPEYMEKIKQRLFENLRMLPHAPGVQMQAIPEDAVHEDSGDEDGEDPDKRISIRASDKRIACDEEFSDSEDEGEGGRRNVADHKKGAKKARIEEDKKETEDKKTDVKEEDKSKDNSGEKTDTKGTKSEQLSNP
Chain of Histone deacetylase 1 (Q13547 whole entry): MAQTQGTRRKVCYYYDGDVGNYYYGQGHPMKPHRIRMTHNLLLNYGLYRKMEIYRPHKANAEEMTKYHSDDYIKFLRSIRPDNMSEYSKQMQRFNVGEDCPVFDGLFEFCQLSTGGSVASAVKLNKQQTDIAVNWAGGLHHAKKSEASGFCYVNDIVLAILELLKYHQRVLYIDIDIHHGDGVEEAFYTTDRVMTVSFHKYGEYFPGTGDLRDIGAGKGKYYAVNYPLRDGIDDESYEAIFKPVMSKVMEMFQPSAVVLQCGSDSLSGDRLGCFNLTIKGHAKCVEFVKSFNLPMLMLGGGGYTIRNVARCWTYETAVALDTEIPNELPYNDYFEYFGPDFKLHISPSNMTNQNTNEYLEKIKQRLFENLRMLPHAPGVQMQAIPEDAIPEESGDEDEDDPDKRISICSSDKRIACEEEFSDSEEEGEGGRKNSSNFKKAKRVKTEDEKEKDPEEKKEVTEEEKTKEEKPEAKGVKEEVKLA

## COc1ccc(C(=O)c2cn(Cc3ccc(C(=O)NO)cc3)c3cc(OC)ccc23)cc1
PC-3
  IC50: 1840 nM
Histone deacetylase 1
  IC50: 158 nM
Homo sapiens [1]
  inhibition: Dose-dependent effect
Histone deacetylase 2
  IC50: 209 nM
HCT-116
  IC50: 1900 nM
[2]
  IC50: 108 nM
A549
  IC50: 940 nM
Homo sapiens [3]
  inhibition: inactive
Sus scrofa [4]
  inhibition: inactive
[5]
  IC50: 145 nM
Homo sapiens [6]
  alpha-tubulin acetylation increase: Dose-dependent effect

## CC(C)C[C@H](NC(=O)[C@H](Cc1ccccc1)NC(=O)c1cnccn1)B(O)O [BORTEZOMIB]
Mus musculus
  Activity: Toxic

## COc1cc(C(=O)c2cn(S(=O)(=O)c3cccc(/C=C/C(=O)NO)c3)c3ccccc23)cc(OC)c1OC
PC-3
  IC50: 5770 nM
Histone deacetylase 1
  IC50: 139 nM
Homo sapiens [7]
  inhibition: inactive
Histone deacetylase 2
  IC50: 2320 nM
HCT-116
  IC50: 6680 nM
[2]
  IC50: 792 nM
A549
  IC50: 4590 nM
Homo sapiens [3]
  inhibition: inactive
Sus scrofa [4]
  inhibition: inactive
[5]
  IC50: 172 nM

## COc1ccc2c(C(=O)c3cc(OC)c(OC)c(OC)c3)cn(Cc3ccc(/C=C/C(=O)NO)cc3)c2c1
PC-3
  IC50: 666 nM
Histone deacetylase 1
  IC50: 130 nM
Sus scrofa [8]
  inhibition: Dose-dependent effect
Homo sapiens [1]
  inhibition: Dose-dependent effect
Histone deacetylase 2
  IC50: 288 nM
HCT-116
  IC50: 1670 nM
[2]
  IC50: 70.5 nM
A549
  IC50: 678 nM
[5]
  IC50: 147 nM
Homo sapiens [6]
  alpha-tubulin acetylation increase: Dose-dependent effect

## CN1CCc2c(c3ccccc3n2Cc2ccc(C(=O)NO)cc2)C1
Homo sapiens [9]
  Ratio IC50: 14

## COc1ccc2c(C(=O)c3cc(OC)c(OC)c(OC)c3)cn(S(=O)(=O)c3ccc(/C=C/C(=O)NO)cc3)c2c1
PC-3
  IC50: 66.7 nM
Histone deacetylase 1
  IC50: > 10000 nM
Histone deacetylase 2
  IC50: > 10000 nM
HCT-116
  IC50: 70.3 nM
[2]
  IC50: > 10000 nM
A549
  IC50: 120 nM
Sus scrofa [10]
  inhibition: Active
[5]
  IC50: > 10000 nM

## COc1cc(C(=O)c2cn(Cc3ccc(/C=C/C(=O)NO)cc3)c3ccccc23)cc(OC)c1OC
PC-3
  IC50: 2600 nM
Histone deacetylase 1
  IC50: 141 nM
Homo sapiens [1]
  inhibition: Dose-dependent effect
Histone deacetylase 2
  IC50: 386 nM
HCT-116
  IC50: 5500 nM
[2]
  IC50: 138 nM
A549
  IC50: 1900 nM
Homo sapiens [3]
  inhibition: inactive
Sus scrofa [4]
  inhibition: inactive
[5]
  IC50: 178 nM
Homo sapiens [6]
  alpha-tubulin acetylation increase: Dose-dependent effect

## COc1ccc2c(C(=O)c3cc(OC)c(OC)c(OC)c3)cn(Cc3ccc(C(=O)Nc4ccccc4N)cc3)c2c1
PC-3
  IC50: 157 nM
Sus scrofa [8]
  inhibition: Dose-dependent effect
HCT-116
  IC50: 231 nM
A549
  IC50: 208 nM
[5]
  IC50: > 10000 nM
